Experimental data published in ChEMBL document CHEMBL3120126, “Discovery of hepatitis C virus NS3-4A protease inhibitors with improved barrier to resistance and favorable liver distribution” (J Med Chem, 2014).

What was measured:
[1] = AUC in rat at 10 mg/kg, po; assay type: ADME, organism-based; set-up: dose 10 mg/kg, route oral; settings: plasma
[2] = Drug uptake in rat liver after 8 hrs; assay type: ADME, tissue-based; settings: read-out: Drug uptake
[3] = Volume of distribution at steady state in rat at 4 mg/kg, iv; assay type: ADME, organism-based; set-up: dose 4 mg/kg, route intravenous; settings: in vivo, read-out: Vdss
Outline: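 Rats received intravenous dosing in a vehicle of 70% PEG-400.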

Liver = assay: Liver-to-plasma partition coefficient in rat
[4] = Oral bioavailability in rat at 10 mg/kg; assay type: ADME, organism-based; settings: in vivo
Outline: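 Bioavailability was derived from rat oral dosing in 1% N-methyl-2-pyrrolidone, 0.5% Methocel and 0.3% Tween-80, compared with intravenous dosing in a 70% PEG-400-based vehicle.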

[5] = Cmax in rat at 10 mg/kg, po; assay type: ADME, organism-based; set-up: dose 10 mg/kg, route oral; settings: in vivo

Row | AUC [1] | concentration at 8 h [2] | Vd [3] | Kp (Liver) | bioavailability [4] | Cmax [5] | Compound
1 | 0.36 µM·h | 6.5 µM | 0.86 L/kg | 323 | 6.1% | 300 nM | COc1ccc2c(O[C@@H]3C[C@H]4C(=O)N[C@]5(C(=O)NS(=O)(=O)C6CC6)C[C@H]5/C=C\CCCCC[C@H](NC(=O)c5ccn(CC(F)F)n5)C(=O)N4C3)cc(OC(C)C)nc2c1C
2 | 1.3 µM·h | 11 µM | 3.3 L/kg | 360 | 11% | 880 nM | COc1ccc2c(O[C@@H]3C[C@H]4C(=O)N[C@]5(C(=O)NS(=O)(=O)C6CC6)C[C@H]5/C=C\CCCCC[C@H](NC(=O)c5ccn(CC(F)(F)F)n5)C(=O)N4C3)cc(OC(C)C)nc2c1C
3 | 1.4 µM·h | 73 µM | 2 L/kg | > 1500 | 16% | 870 nM | COc1ccc2c(O[C@@H]3C[C@H]4C(=O)N[C@]5(C(=O)NS(=O)(=O)C6(C)CC6)C[C@H]5/C=C\CCCCC[C@H](NC(=O)c5cnn(C)n5)C(=O)N4C3)cc(OC(C)C)nc2c1C
4 | 1.4 µM·h | 56 µM | 0.97 L/kg | > 1500 | 14% | 1300 nM | COc1ccc2c(O[C@@H]3C[C@H]4C(=O)N[C@]5(C(=O)NS(=O)(=O)C6(C)CC6)C[C@H]5/C=C\CCCCC[C@H](NC(=O)c5ccn(C)n5)C(=O)N4C3)cc(OC(C)C)nc2c1C
